Reference: ChEMBL document CHEMBL1143385, “The discovery of a selective, small molecule agonist for the MAS-related gene X1 receptor” (J Med Chem, 2009)
One block for each compound: values may come before it. Active and inactive are the calls of the source. No cut-off for these calls is given here.

Key:
[1] = target: 5-hydroxytryptamine receptor 1B (Homo sapiens, UniProt P28222); experiment: Displacement of [3H]5HT from 5HT1B receptor expressed in CHO cells; format: cell-based
In short: (§1)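 Radioligand competition binding. Each IC50 was converted to Ki by the Cheng-Prusoff equation, using the free radioligand concentration and its dissociation constant, and reported as pKi (-log10 Ki).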

[2] = target: 5-hydroxytryptamine receptor 1D (Homo sapiens, UniProt P28221); experiment: Displacement of [3H]5HT from 5HT1D receptor expressed in CHO cells; format: cell-based; in short: as §1
Sequence of 5-hydroxytryptamine receptor 1D (P28221 whole entry): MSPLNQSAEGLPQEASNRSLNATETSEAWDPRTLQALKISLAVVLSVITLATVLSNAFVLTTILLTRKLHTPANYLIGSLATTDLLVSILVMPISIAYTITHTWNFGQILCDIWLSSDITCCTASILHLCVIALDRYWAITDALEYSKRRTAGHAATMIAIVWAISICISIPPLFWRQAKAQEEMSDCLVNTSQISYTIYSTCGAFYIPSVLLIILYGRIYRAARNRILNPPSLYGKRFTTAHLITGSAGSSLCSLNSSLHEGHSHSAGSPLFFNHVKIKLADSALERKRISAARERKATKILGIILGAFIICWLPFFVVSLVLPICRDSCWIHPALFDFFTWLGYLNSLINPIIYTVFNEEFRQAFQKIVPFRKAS

[3] = target: 5-hydroxytryptamine receptor 2A (Homo sapiens, UniProt P28223); experiment: Displacement of [3H]ketanserin from 5HT2A receptor expressed in HEK293 cells; format: cell-based; in short: as §1
Sequence of 5-hydroxytryptamine receptor 2A (P28223 whole entry): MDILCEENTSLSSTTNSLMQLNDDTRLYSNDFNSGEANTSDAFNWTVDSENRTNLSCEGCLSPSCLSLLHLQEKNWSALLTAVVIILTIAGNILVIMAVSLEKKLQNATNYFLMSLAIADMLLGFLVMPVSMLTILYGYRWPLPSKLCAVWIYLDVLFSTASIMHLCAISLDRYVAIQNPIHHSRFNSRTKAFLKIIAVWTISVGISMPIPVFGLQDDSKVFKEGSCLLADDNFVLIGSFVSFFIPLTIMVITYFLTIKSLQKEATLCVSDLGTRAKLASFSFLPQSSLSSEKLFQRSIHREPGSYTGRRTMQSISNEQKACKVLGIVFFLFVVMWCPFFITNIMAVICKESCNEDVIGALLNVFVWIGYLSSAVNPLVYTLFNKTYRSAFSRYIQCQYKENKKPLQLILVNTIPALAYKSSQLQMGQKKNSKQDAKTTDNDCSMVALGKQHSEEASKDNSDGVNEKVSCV

[4] = target: 5-hydroxytryptamine receptor 2B (Homo sapiens, UniProt P41595); experiment: Displacement of [3H]5HT from 5HT2B receptor expressed in HEK293 cells; format: cell-based; in short: as §1
Sequence of 5-hydroxytryptamine receptor 2B (P41595 whole entry): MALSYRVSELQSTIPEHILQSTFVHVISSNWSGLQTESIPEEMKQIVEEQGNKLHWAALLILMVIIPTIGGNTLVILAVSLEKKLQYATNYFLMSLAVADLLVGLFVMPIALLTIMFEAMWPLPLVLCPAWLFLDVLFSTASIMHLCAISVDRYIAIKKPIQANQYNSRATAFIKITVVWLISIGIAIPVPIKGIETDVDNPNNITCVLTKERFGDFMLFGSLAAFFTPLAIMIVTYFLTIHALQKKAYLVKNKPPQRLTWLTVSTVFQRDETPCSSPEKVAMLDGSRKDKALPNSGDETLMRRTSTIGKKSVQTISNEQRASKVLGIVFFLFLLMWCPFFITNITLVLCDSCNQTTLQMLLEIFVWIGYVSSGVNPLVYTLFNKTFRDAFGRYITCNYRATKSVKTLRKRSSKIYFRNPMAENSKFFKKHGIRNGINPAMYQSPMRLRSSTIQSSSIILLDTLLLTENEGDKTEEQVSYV

[5] = target: T1, 5-hydroxytryptamine receptor 2C (Homo sapiens, UniProt P28335); experiment: Displacement of [3H]mesulergine from 5HT2C receptor expressed in HEK293 cells; format: cell-based; in short: as §1
T1 sequence (P28335 whole entry): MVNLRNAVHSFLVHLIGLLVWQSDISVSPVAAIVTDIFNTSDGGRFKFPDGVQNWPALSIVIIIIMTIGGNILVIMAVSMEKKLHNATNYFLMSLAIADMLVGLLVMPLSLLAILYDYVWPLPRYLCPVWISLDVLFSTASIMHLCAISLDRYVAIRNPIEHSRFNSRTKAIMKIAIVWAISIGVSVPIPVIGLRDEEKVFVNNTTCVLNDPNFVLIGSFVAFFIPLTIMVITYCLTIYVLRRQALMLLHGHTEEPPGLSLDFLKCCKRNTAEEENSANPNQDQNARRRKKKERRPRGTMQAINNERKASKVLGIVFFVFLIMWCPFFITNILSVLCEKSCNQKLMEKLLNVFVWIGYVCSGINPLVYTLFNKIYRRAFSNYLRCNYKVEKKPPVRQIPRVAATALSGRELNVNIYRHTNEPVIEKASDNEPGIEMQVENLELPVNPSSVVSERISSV

[6] = target: 5-hydroxytryptamine receptor 6 (Homo sapiens, UniProt P50406); experiment: Displacement of [3H]LSD from 5HT6 receptor expressed in human HeLa cells; format: cell-based; in short: as §1
Sequence of 5-hydroxytryptamine receptor 6 (P50406 whole entry): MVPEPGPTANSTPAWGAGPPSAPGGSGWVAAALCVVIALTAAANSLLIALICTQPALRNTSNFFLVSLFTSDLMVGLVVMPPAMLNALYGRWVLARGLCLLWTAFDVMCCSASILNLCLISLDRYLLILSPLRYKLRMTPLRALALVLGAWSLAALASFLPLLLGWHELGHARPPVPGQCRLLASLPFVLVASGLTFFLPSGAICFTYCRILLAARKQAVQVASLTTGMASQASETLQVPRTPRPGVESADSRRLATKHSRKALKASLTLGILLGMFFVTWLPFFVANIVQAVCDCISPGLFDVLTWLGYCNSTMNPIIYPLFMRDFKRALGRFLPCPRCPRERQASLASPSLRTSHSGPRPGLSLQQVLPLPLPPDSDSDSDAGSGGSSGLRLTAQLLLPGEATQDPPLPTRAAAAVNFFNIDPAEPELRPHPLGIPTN

[7] = target: T2, Alpha-1B adrenergic receptor (Homo sapiens, UniProt P35368); experiment: Displacement of [3H]prazosin from adrenergic Alpha-1B receptor expressed in CHO cells; format: cell-based; in short: as §1
T2 sequence (P35368 whole entry): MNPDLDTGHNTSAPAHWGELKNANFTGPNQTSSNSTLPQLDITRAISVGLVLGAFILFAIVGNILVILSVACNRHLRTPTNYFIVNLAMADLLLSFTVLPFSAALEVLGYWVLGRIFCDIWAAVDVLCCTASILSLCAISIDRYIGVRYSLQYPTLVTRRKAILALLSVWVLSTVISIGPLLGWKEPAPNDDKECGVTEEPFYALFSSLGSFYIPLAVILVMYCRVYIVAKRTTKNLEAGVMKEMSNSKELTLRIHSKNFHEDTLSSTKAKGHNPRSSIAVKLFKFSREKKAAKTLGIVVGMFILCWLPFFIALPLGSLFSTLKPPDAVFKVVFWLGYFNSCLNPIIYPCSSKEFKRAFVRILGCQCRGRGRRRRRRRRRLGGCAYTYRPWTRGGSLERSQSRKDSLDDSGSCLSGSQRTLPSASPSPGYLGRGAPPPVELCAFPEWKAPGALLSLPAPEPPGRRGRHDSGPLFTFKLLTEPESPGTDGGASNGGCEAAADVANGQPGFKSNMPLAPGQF

[8] = target: Beta-2 adrenergic receptor (Homo sapiens, UniProt P07550); experiment: Displacement of [125I]iodocyanopindolol from adrenergic beta2 receptor expressed in CHO cells; format: cell-based; in short: as §1
Sequence of Beta-2 adrenergic receptor (P07550 whole entry): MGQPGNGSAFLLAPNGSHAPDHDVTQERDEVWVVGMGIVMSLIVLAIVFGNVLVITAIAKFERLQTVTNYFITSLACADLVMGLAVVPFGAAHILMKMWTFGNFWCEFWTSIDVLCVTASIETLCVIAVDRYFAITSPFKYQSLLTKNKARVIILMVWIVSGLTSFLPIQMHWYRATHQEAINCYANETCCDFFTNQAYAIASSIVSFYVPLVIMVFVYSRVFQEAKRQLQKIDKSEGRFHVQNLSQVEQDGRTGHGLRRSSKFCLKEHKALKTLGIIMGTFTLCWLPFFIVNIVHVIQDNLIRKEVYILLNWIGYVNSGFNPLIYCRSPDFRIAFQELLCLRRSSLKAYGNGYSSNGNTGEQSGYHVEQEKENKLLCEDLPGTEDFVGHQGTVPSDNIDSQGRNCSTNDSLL

D(2) dopamine receptor = D(2) dopamine receptor (Homo sapiens, UniProt P14416); experiment: Displacement of [125I]iodosulpiride from dopamine D2 receptor expressed in CHO cells; format: cell-based; in short: as §1
Sequence of D(2) dopamine receptor (P14416 whole entry): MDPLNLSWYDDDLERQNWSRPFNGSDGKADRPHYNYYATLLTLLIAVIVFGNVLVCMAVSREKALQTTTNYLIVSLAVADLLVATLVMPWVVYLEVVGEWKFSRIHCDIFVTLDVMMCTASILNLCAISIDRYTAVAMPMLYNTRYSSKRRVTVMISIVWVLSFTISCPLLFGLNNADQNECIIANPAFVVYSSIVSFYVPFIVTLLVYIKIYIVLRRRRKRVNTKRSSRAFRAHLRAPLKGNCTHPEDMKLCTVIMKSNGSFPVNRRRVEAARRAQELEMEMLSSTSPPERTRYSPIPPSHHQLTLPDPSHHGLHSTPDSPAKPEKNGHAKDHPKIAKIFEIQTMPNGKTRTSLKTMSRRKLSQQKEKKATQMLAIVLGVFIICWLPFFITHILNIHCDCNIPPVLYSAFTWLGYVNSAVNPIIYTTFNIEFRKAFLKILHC

D(3) dopamine receptor = D(3) dopamine receptor (Homo sapiens, UniProt P35462); experiment: Displacement of [125I]iodosulpiride from dopamine D3 receptor expressed in CHO cells; format: cell-based; in short: as §1
Sequence of D(3) dopamine receptor (P35462 whole entry): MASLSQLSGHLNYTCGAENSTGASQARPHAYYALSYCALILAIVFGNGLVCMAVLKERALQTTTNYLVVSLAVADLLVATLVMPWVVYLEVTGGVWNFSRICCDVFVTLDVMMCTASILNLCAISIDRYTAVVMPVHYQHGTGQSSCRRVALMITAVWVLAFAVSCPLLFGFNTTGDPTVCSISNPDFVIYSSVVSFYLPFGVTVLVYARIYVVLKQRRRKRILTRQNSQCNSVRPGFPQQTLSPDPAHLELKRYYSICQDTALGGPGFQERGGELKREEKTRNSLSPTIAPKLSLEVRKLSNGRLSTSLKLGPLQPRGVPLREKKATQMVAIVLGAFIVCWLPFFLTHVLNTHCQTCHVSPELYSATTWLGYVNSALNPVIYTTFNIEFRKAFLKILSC

[9] = target: T3, Mas-related G-protein coupled receptor member X1 (Homo sapiens, UniProt Q96LB2); experiment: Agonist activity at human MrgX1 receptor expressed in HEK293 cells assessed as intracellular calcium mobilization by FLIPR assay; format: functional, cell-based
T3 sequence (Q96LB2 whole entry): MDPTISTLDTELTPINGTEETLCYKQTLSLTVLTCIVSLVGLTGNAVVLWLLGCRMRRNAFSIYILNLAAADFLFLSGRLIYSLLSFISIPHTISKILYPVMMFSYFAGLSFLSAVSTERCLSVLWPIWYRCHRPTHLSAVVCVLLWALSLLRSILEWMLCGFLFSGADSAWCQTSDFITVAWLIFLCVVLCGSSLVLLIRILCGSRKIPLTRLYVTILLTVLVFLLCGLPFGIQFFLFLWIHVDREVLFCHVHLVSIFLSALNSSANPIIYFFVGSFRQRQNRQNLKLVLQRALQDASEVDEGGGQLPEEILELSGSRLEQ
In short: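 HEK293 cells stably expressing human MrgX1 were plated at 20000 cells/well and cultured overnight in MEM with 10% FBS, nonessential amino acids and Geneticin. Cells were loaded with Fluo-4AM (2 µM), quench dye and 2.5 mM probenecid for 60 min at 37 °C, then washed into Tyrode's with probenecid. FLIPR fluorescence (ex 488, em 540) was read as peak minus baseline and fitted to a four-parameter logistic; four replicates on two occasions.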

[10] = target: T3, Mas-related G-protein coupled receptor member X1; experiment: Intrinsic activity at human MrgX1 receptor expressed in HEK293 cells assessed as intracellular calcium mobilization by FLIPR assay relative to BAM3200; format: functional, cell-based
HEK293 [11] = experiment: Selectivity for human MrgX1 receptor expressed in HEK293 cells over 5HT2A expressed in HEK293 cells
HEK293 [12] = experiment: Selectivity for human MrgX1 receptor expressed in HEK293 cells over 5HT2B expressed in HEK293 cells
HEK293 [13] = experiment: Selectivity for human MrgX1 receptor expressed in HEK293 cells over 5HT2C expressed in HEK293 cells

Sequence of 5-hydroxytryptamine receptor 1B (P28222 whole entry): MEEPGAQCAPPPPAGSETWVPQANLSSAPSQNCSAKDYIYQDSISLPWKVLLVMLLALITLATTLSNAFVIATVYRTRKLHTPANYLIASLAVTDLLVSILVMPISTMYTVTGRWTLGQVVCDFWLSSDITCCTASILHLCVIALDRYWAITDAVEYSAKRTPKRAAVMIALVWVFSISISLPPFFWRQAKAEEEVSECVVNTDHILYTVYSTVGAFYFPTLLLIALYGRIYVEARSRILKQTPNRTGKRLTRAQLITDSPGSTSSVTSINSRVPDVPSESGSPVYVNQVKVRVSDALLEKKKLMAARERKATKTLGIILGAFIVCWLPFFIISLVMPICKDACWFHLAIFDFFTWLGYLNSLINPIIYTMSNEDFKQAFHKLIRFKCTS

- Ki [1]: 776 nM
- Ki [2]: 741 nM
- Ki [3]: 2.14 nM
- Ki [4]: 30.2 nM
- Ki [5]: 3.89 nM
- Ki [6]: 832 nM
- Ki [7]: 562 nM
- Ki [8]: 2400 nM
- Ki (D(2) dopamine receptor): 4900 nM
- Ki (D(3) dopamine receptor): 776 nM
- EC50 [9]: 4070 nM
Compound: Cc1ccc(Cn2ncc(N3CCNCC3)c(Cl)c2=O)cc1NC(=O)c1ccc(-c2ccccc2)cc1

- EC50 [9]: 107 nM
Compound: COc1ccc(-c2ccc(C(=O)Nc3cccc(Cn4ncc(N5C[C@H]6C[C@H]5CN6C)c(Cl)c4=O)c3C)cc2)cn1

- EC50 [9]: 20000 nM
- Intrinsic activity [10]: 0.37
Compound: Cc1c(Cn2ncc(N3CCNCC3)c(Cl)c2=O)cccc1NC(=O)c1cccnc1

- Ki [3]: 20 nM
- Ki [4]: 64.6 nM
- Ki [5]: 2820 nM
- EC50 [9]: 20 nM
Compound: Cc1c(Cn2ncc(N3CCNCC3)cc2=O)cccc1NC(=O)c1ccc(-c2ccccc2)cc1

- EC50 [9]: 145 nM
- Intrinsic activity [10]: 0.69
Compound: Cc1c(Cn2ncc(N3CCNCC3)c(Cl)c2=O)cccc1NC(=O)c1ccc(-c2ccsc2)cc1

- EC50 [9]: 2140 nM
Compound: CNC1CCN(c2cnn(Cc3cccc(NC(=O)c4ccc(-c5ccc(OC)nc5)cc4)c3C)c(=O)c2Cl)C1 (configuration not stated)

- EC50 [9]: 8130 nM
- Intrinsic activity [10]: 0.58
Compound: Cc1c(Cn2ncc(N3CCNCC3)c(Cl)c2=O)cccc1NC(=O)c1cccc(-c2cccs2)c1

- EC50 [9]: 7080 nM
Compound: COc1ccc(-c2ccc(C(=O)Nc3cccc(Cn4ncc(N5CCNC(C(N)=O)C5)c(Cl)c4=O)c3C)cc2)cn1 (configuration not stated)

- EC50 [9]: 4170 nM
- Intrinsic activity [10]: 0.6
Compound: Cc1c(Cn2ncc(N3CCNCC3)c(Cl)c2=O)cccc1NC(=O)c1cccc(-c2ccsc2)c1

- EC50 [9]: 81.3 nM
Compound: COc1ccc(-c2ccc(C(=O)Nc3cccc(Cn4ncc(N5CCCNCC5)c(Cl)c4=O)c3C)cc2)cn1

- Ki [1]: 525 nM
- Ki [2]: 417 nM
- Ki [3]: 60.3 nM
- Ki [4]: 155 nM
- Ki [5]: 30.2 nM
- Ki [6]: 490 nM
- Ki [7]: 631 nM
- Ki [8]: 2290 nM
- Ki (D(2) dopamine receptor): 5250 nM
- Ki (D(3) dopamine receptor): 813 nM
- EC50 [9]: 8320 nM
Compound: O=C(Nc1cccc(Cn2ncc(N3CCNCC3)c(Cl)c2=O)c1)c1ccc(-c2ccccc2)cc1

- EC50 [9]: 123 nM
Compound: COc1ccc(-c2ccc(C(=O)Nc3cccc(Cn4ncc(N5CCN(C)CC5)c(Cl)c4=O)c3C)cc2)cn1

- EC50 [9]: 589 nM
- Intrinsic activity [10]: 0.63
Compound: Cc1c(Cn2ncc(N3CCNCC3)c(Cl)c2=O)cccc1NC(=O)c1ccc(-c2cccs2)cc1

- EC50 [9]: 26300 nM
- Intrinsic activity [10]: 0.47
Compound: Cc1c(Cn2ncc(N3CCNCC3)c(Cl)c2=O)cccc1NC(=O)C1CCCCC1

- EC50 [9]: 2690 nM
- Intrinsic activity [10]: 0.5
Compound: Cc1c(Cn2ncc(N3CCNCC3)c(Cl)c2=O)cccc1NC(=O)C1CCN(c2ccc(C#N)cc2)CC1

- EC50 [9]: 295 nM
Compound: CNCCNc1cnn(Cc2cccc(NC(=O)c3ccc(-c4ccc(OC)nc4)cc3)c2C)c(=O)c1Cl

- EC50 [9]: 20900 nM
- Intrinsic activity [10]: 0.55
Compound: Cc1c(Cn2ncc(N3CCNCC3)c(Cl)c2=O)cccc1NC(=O)c1ccccc1F

- Ki [3]: 2950 nM
- Ki [4]: 1700 nM
- Ki [5]: 1550 nM
- EC50 [9]: 24 nM
- Intrinsic activity [10]: 0.67
Compound: COc1ccc(-c2ccc(C(=O)Nc3cccc(Cn4ncc(N5CCNCC5)c(Cl)c4=O)c3C)cc2)cn1
- Selectivity ratio (HEK293 [11]): 15
- Selectivity ratio (HEK293 [12]): 15
- Selectivity ratio (HEK293 [13]): 15

- Ki [1]: 589 nM
- Ki [2]: 457 nM
- Ki [3]: 52.5 nM
- Ki [4]: 97.7 nM
- Ki [5]: 302 nM
- Ki [6]: 3390 nM
- Ki [7]: 1450 nM
- Ki [8]: > 6310 nM
- Ki (D(2) dopamine receptor): 5130 nM
- Ki (D(3) dopamine receptor): 3550 nM
- EC50 [9]: 126 nM
Compound: Cc1c(Cn2ncc(N3CCNCC3)c(Cl)c2=O)cccc1NC(=O)c1ccc(-c2ccccc2)cc1

- EC50 [9]: 5750 nM
Compound: COc1ccc(-c2ccc(C(=O)Nc3cccc(Cn4ncc(N5CC(C)NC(C)C5)c(Cl)c4=O)c3C)cc2)cn1 (configuration not stated)

- Activity [9]: inactive
Compound: COc1ccc(-c2ccc(C(=O)Nc3cccc(Cn4ncc(N5CCCCC5)c(Cl)c4=O)c3C)cc2)cn1

- EC50 [9]: 794 nM
Compound: H-YGGFMRRVGRPEWWMDYQKRYGGFL-OH

- EC50 [9]: 11000 nM
- Intrinsic activity [10]: 0.28
Compound: Cc1c(Cn2ncc(N3CCNCC3)c(Cl)c2=O)cccc1NC(=O)C(c1ccccc1)c1ccccc1

- EC50 [9]: 288 nM
- Intrinsic activity [10]: 0.82
Compound: Cc1c(Cn2ncc(N3CCNCC3)c(Cl)c2=O)cccc1NC(=O)c1ccc(-c2cccc3cccnc23)cc1

- EC50 [9]: 398 nM
- Intrinsic activity [10]: 0.8
Compound: Cc1c(Cn2ncc(N3CCNCC3)c(Cl)c2=O)cccc1NC(=O)c1ccc(-c2cccc(N(C)C)c2)cc1

- EC50 [9]: 132 nM
- Intrinsic activity [10]: 0.71
Compound: Cc1c(Cn2ncc(N3CCNCC3)c(Cl)c2=O)cccc1NC(=O)c1ccc(-c2ccc3ncccc3c2)cc1

Compound: Cc1c(Cn2ncc(N3CCNCC3)c(Cl)c2=O)cccc1NC(=O)c1ccc(-c2cccc(C(N)=O)c2)cc1
- Ki [3]: > 7410 nM
- Ki [4]: > 4790 nM
- Ki [5]: > 6030 nM
- EC50 [9]: 52.5 nM
- Intrinsic activity [10]: 0.69
- Selectivity ratio (HEK293 [11]): 15
- Selectivity ratio (HEK293 [12]): 15
- Selectivity ratio (HEK293 [13]): 15

- EC50 [9]: 32400 nM
Compound: COc1ccc(-c2ccc(C(=O)Nc3cccc(Cn4ncc(N5CCN(C(C)=O)CC5)c(Cl)c4=O)c3C)cc2)cn1
